Experimental data: ChEMBL document CHEMBL3259541, “Synthesis and biological evaluation of antimetastatic agents predicated upon dihydromotuporamine C and its carbocyclic derivatives” (J Med Chem, 2014)

Key:
L3.6pl [1] = experiment: Effect on intracellular ceramide population in human L3.6PL cells assessed as sphingomyelin N24:3 level measured per mg of protein at 0.6 uM after 48 hrs incubation by mass spectrometry analysis (reference value: 0.05 +/- 0.02 nmol); format: functional
L3.6pl [2] = experiment: Effect on intracellular ceramide population in human L3.6PL cells assessed as sphingomyelin N23:2 level measured per mg of protein at 0.6 uM after 48 hrs incubation by mass spectrometry analysis (reference value: 0.03 +/- 0.02 nmol); format: functional
L3.6pl [3] = experiment: Effect on intracellular ceramide population in human L3.6PL cells assessed as sphingomyelin N25:1 level measured per mg of protein at 0.6 uM after 48 hrs incubation by mass spectrometry analysis (reference value: 0.02 +/- 0.02 nmol); format: functional
L3.6pl [4] = experiment: Effect on intracellular ceramide population in human L3.6PL cells assessed as sphingomyelin N19:0 level measured per mg of protein at 0.6 uM after 48 hrs incubation by mass spectrometry analysis (reference value: 0.01 +/- 0.01 nmol); format: functional
L3.6pl [5] = experiment: Effect on intracellular ceramide population in human L3.6PL cells assessed as sphingomyelin N23:0 level measured per mg of protein at 0.6 uM after 48 hrs incubation by mass spectrometry analysis (reference value: 0.08 +/- 0.04 nmol); format: functional
L3.6pl [6] = experiment: Effect on intracellular ceramide population in human L3.6PL cells assessed as sphingomyelin N16:0 level measured per mg of protein at 0.6 uM after 48 hrs incubation by mass spectrometry analysis (reference value: 3.21 +/- 0.90 nmol); format: functional
L3.6pl [7] = experiment: Effect on intracellular ceramide population in human L3.6PL cells assessed as sphingomyelin N18:1 level measured per mg of protein at 0.6 uM after 48 hrs incubation by mass spectrometry analysis (reference value: 0.08 +/- 0.02 nmol); format: functional
L3.6pl [8] = experiment: Effect on intracellular ceramide population in human L3.6PL cells assessed as sphingomyelin N22:1 level measured as contribution to total ceramide population at 0.6 uM after 48 hrs incubation by mass spectrometry analysis (reference value: 6.5%); format: functional
L3.6pl [9] = experiment: Effect on intracellular ceramide population in human L3.6PL cells assessed as sphingomyelin N22:0 level measured per mg of protein at 0.6 uM after 48 hrs incubation by mass spectrometry analysis (reference value: 0.30 +/- 0.10 nmol); format: functional
L3.6pl [10] = experiment: Effect on intracellular ceramide population in human L3.6PL cells assessed as sphingomyelin N16:1 level measured per mg of protein at 0.6 uM after 48 hrs incubation by mass spectrometry analysis (reference value: 0.24 +/- 0.04 nmol); format: functional
L3.6pl [11] = experiment: Effect on intracellular ceramide population in human L3.6PL cells assessed as sphingomyelin N22:2 level measured per mg of protein at 0.6 uM after 48 hrs incubation by mass spectrometry analysis (reference value: 0.02 +/- 0.00 nmol); format: functional
L3.6pl [12] = experiment: Effect on intracellular ceramide population in human L3.6PL cells assessed as sphingomyelin N24:2 level measured per mg of protein at 0.6 uM after 48 hrs incubation by mass spectrometry analysis (reference value: 0.25 +/- 0.09 nmol); format: functional
L3.6pl [13] = experiment: Effect on intracellular ceramide population in human L3.6PL cells assessed as sphingomyelin N24:0 level measured per mg of protein at 0.6 uM after 48 hrs incubation by mass spectrometry analysis (reference value: 0.22 +/- 0.06 nmol); format: functional
[14] = Cytotoxicity against human L3.6PL cells assessed as inhibition of cell growth after 48 hrs incubation by MTS assay in presence of 250 uM aminoguanidine treated 24 hrs prior compound addition; format: functional, cell-based; conditions: for IC50: Homo sapiens, L3.6pl
In short: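 L3.6pl cells pretreated 24 h with 250 μM aminoguanidine, then incubated with compound for 48 h at 37 °C. Triplicate. IC50 is the concentration giving 50% growth inhibition and IC5 the concentration giving 5% inhibition, both versus untreated control.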

L3.6pl [15] = experiment: Effect on intracellular ceramide population in human L3.6PL cells assessed as sphingomyelin N23:1 level measured per mg of protein at 0.6 uM after 48 hrs incubation by mass spectrometry analysis (reference value: 0.13 +/- 0.05 nmol); format: functional
L3.6pl [16] = experiment: Effect on intracellular ceramide population in human L3.6PL cells assessed as sphingomyelin N21:0 level measured per mg of protein at 0.6 uM after 48 hrs incubation by mass spectrometry analysis (reference value: 0.03 +/- 0.01 nmol); format: functional
L3.6pl [17] = experiment: Effect on intracellular ceramide population in human L3.6PL cells assessed as sphingomyelin N15:0 level measured per mg of protein at 0.6 uM after 48 hrs incubation by mass spectrometry analysis (reference value: 0.09 +/- 0.02 nmol); format: functional
L3.6pl [18] = experiment: Effect on intracellular ceramide population in human L3.6PL cells assessed as sphingomyelin N24:1 level measured per mg of protein at 0.6 uM after 48 hrs incubation by mass spectrometry analysis (reference value: 0.85 +/- 0.38 nmol); format: functional
L3.6pl [19] = experiment: Effect on intracellular ceramide population in human L3.6PL cells assessed as sphingomyelin N20:0 level measured as contribution to total ceramide population at 0.6 uM after 48 hrs incubation by mass spectrometry analysis (reference value: 1.1%); format: functional
L3.6pl [20] = experiment: Effect on intracellular ceramide population in human L3.6PL cells assessed as sphingomyelin N17:0 level measured per mg of protein at 0.6 uM after 48 hrs incubation by mass spectrometry analysis (reference value: 0.09 +/- 0.03 nmol); format: functional
L3.6pl [21] = experiment: Effect on intracellular ceramide population in human L3.6PL cells assessed as sphingomyelin N26:1 level measured per mg of protein at 0.6 uM after 48 hrs incubation by mass spectrometry analysis (reference value: 0.01 +/- 0.00 nmol); format: functional
CHO-MG = experiment: Cytotoxicity against polyamine transporter deficient CHO-MG cells assessed as cell growth after 48 hrs incubation by MTS assay in presence of 1 mM aminoguanidine; format: ADME, cell-based; conditions: Cricetulus griseus
In short: (§1)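 CHO and polyamine-transport-deficient CHO-MG* cells pretreated 24 h with 1 mM aminoguanidine, then exposed to compound for 48 h at 37 °C. Triplicate. IC50 taken as 50% growth inhibition. PTS selectivity expressed as the CHO-MG*/CHO IC50 ratio.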

L3.6pl [22] = experiment: Effect on intracellular ceramide population in human L3.6PL cells assessed as sphingomyelin N20:1 level measured per mg of protein at 0.6 uM after 48 hrs incubation by mass spectrometry analysis (reference value: 0.04 +/- 0.01 nmol); format: functional
CHO = experiment: Cytotoxicity against CHO cells assessed as cell growth after 48 hrs incubation by MTS assay in presence of 1 mM aminoguanidine; format: cell-based; conditions: Cricetulus griseus; in short: as §1
L3.6pl [23] = experiment: Effect on intracellular ceramide population in human L3.6PL cells assessed as sphingomyelin N18:0 level measured per mg of protein at 0.6 uM after 48 hrs incubation by mass spectrometry analysis (reference value: 0.38 +/- 0.11 nmol); format: functional
L3.6pl [24] = experiment: Effect on intracellular ceramide population in human L3.6PL cells assessed as sphingomyelin N14:0 level measured per mg of protein at 0.6 uM after 48 hrs incubation by mass spectrometry analysis (reference value: 0.12 +/- 0.03 nmol); format: functional

SMILES: Cl.NCCCNCCCNCC1CCCCCCCCCCCCCC1
- Activity (L3.6pl [1]): 0.06 nmol
- Activity (L3.6pl [2]): 0.02 nmol
- Activity (L3.6pl [3]): 0.03 nmol
- Activity (L3.6pl [4]): 0.02 nmol
- Activity (L3.6pl [5]): 0.1 nmol
- Activity (L3.6pl [6]): 4.36 nmol
- Activity (L3.6pl [7]): 0.14 nmol
- Activity (L3.6pl [8]): 4.6%
- Activity (L3.6pl [9]): 0.46 nmol
- Activity (L3.6pl [10]): 0.34 nmol
- Activity (L3.6pl [11]): 0.03 nmol
- Activity (L3.6pl [12]): 0.31 nmol
- Activity (L3.6pl [13]): 0.25 nmol
- IC5 [14]: 80 µM
- IC50 [14]: 89.4 µM
- Activity (L3.6pl [15]): 0.17 nmol
- Activity (L3.6pl [16]): 0.04 nmol
- Activity (L3.6pl [17]): 0.17 nmol
- Activity (L3.6pl [18]): 1.1 nmol
- Activity (L3.6pl [19]): 1.5%
- Activity (L3.6pl [20]): 0.16 nmol
- Activity (L3.6pl [21]): 0.01 nmol
- IC50 (CHO-MG): 87.3 µM
- Activity (L3.6pl [22]): 0.05 nmol
- IC50 (CHO): 82.9 µM
- Activity (L3.6pl [23]): 0.54 nmol
- Activity (L3.6pl [24]): 0.2 nmol

SMILES: Cl.NCCCNCCCN1CCCCCCCCCCCCCC1
- Activity (L3.6pl [1]): 0.06 nmol
- Activity (L3.6pl [2]): 0.02 nmol
- Activity (L3.6pl [3]): 0.03 nmol
- Activity (L3.6pl [4]): 0.02 nmol
- Activity (L3.6pl [5]): 0.09 nmol
- Activity (L3.6pl [6]): 4.01 nmol
- Activity (L3.6pl [7]): 0.13 nmol
- Activity (L3.6pl [8]): 18.6%
- Activity (L3.6pl [9]): 0.4 nmol
- Activity (L3.6pl [10]): 0.31 nmol
- Activity (L3.6pl [11]): 0.02 nmol
- Activity (L3.6pl [12]): 0.27 nmol
- Activity (L3.6pl [13]): 0.21 nmol
- IC5 [14]: 0.6 µM
- IC50 [14]: 0.99 µM
- Activity (L3.6pl [15]): 0.15 nmol
- Activity (L3.6pl [16]): 0.04 nmol
- Activity (L3.6pl [17]): 0.15 nmol
- Activity (L3.6pl [18]): 0.99 nmol
- Activity (L3.6pl [19]): 0.6%
- Activity (L3.6pl [20]): 0.14 nmol
- Activity (L3.6pl [21]): 0.01 nmol
- IC50 (CHO-MG): 2.96 µM
- Activity (L3.6pl [22]): 0.04 nmol
- IC50 (CHO): 2.9 µM
- Activity (L3.6pl [23]): 0.47 nmol
- Activity (L3.6pl [24]): 0.24 nmol
